Measured values from ChEMBL document CHEMBL1649560, “Beta-lactamase-mediated beta-lactam resistance in Campylobacter species: prevalence of Cj0299 (bla OXA-61) and evidence for a novel beta-Lactamase in C. jejuni” (2009).
Values after ≈ are worked out from the molar mass of the structure shown.

Tested on: Campylobacter jejuni
Assay: Antibacterial activity against bla gene-negative and nitrocefin reaction-positive beta-lactamase harboring Campylobacter jejuni isolate P854 by NCCLS agar doubling dilution method
Type: functional
In short: (§1)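 MICs of β-lactams by agar doubling dilution following the NCCLS (CLSI) Campylobacter Working Group procedure, with C. jejuni NCTC 11168 and C. coli NCTC 11366 as controls. Isolates were from UK poultry flocks. β-Lactamase status was set by Cj0299 PCR (281-bp amplimer) and by a nitrocefin colour change of sonicated lysate within 5 min, or within 30 min on repeat.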

Compound | MIC
C[C@@H](O)[C@H]1C(=O)N2C(C(=O)O)=C(S[C@@H]3CN[C@H](C(=O)N(C)C)C3)[C@H](C)[C@H]12 [MEROPENEM] | 0.03 µg/mL (≈ 0.0782 µM)

Tested on: Campylobacter coli
Assay: Antibacterial activity against bla gene-positive and nitrocefin reaction-positive beta-lactamase harboring Campylobacter coli isolate P321 by NCCLS agar doubling dilution method
Type: functional
In short: as §1

Compound | MIC
C[C@@H](O)[C@H]1C(=O)N2C(C(=O)O)=C(S[C@@H]3CN[C@H](C(=O)N(C)C)C3)[C@H](C)[C@H]12 [MEROPENEM] | 0.12 µg/mL (≈ 0.313 µM)

Tested on: Campylobacter jejuni
Assay: Antibacterial activity against Campylobacter jejuni isolate P1093 harboring blaOXA-61::cat gene by NCCLS agar doubling dilution method
Type: functional
In short: (§2)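 Agar doubling dilution MICs (NCCLS/CLSI Campylobacter Working Group method) against Cj0299-inactivated mutants. Mutants were made by transforming the C. jejuni isolate with pCI and selecting on Mueller-Hinton agar with 10 μg/ml chloramphenicol for 3–5 days. Chromosomal insertion was confirmed by PCR with Cj0299 and cat primers.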

Compound | MIC
C[C@@H](O)[C@H]1C(=O)N2C(C(=O)O)=C(S[C@@H]3CN[C@H](C(=O)N(C)C)C3)[C@H](C)[C@H]12 [MEROPENEM] | 0.03 µg/mL (≈ 0.0782 µM)

Tested on: Campylobacter jejuni
Assay: Antibacterial activity against bla gene-positive and nitrocefin reaction-negative beta-lactamase harboring Campylobacter jejuni isolate P1698 by NCCLS agar doubling dilution method
Type: functional
In short: as §1

Compound | MIC
C[C@@H](O)[C@H]1C(=O)N2C(C(=O)O)=C(S[C@@H]3CN[C@H](C(=O)N(C)C)C3)[C@H](C)[C@H]12 [MEROPENEM] | 0.015 µg/mL (≈ 0.0391 µM)

Tested on: Campylobacter coli
Assay: Antibacterial activity against bla-positive and beta-lactamase-weakly positive Campylobacter coli isolate P1627 by NCCLS agar doubling dilution method
Type: functional
In short: (§3)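 MICs by agar doubling dilution per the NCCLS (now CLSI) Campylobacter Working Group method. Isolates came from UK chicken flocks (feces, ceca or farm environment), 2000–2006. C. jejuni NCTC 11168 and C. coli NCTC 11366 served as control strains. The ampicillin resistance cutoff was 8 μg/ml; BSAC/CLSI Enterobacteriaceae guidelines were used for other agents.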

Compound | MIC
C[C@@H](O)[C@H]1C(=O)N2C(C(=O)O)=C(S[C@@H]3CN[C@H](C(=O)N(C)C)C3)[C@H](C)[C@H]12 [MEROPENEM] | 0.03 µg/mL (≈ 0.0782 µM)

Tested on: Campylobacter jejuni
Assay: Antibacterial activity against bla gene-negative and nitrocefin reaction-negative beta-lactamase harboring Campylobacter jejuni isolate P850 by NCCLS agar doubling dilution method
Type: functional
In short: as §1

Compound | MIC
C[C@@H](O)[C@H]1C(=O)N2C(C(=O)O)=C(S[C@@H]3CN[C@H](C(=O)N(C)C)C3)[C@H](C)[C@H]12 [MEROPENEM] | 0.03 µg/mL (≈ 0.0782 µM)

Tested on: Campylobacter jejuni
Assay: Antibacterial activity against bla gene-positive and nitrocefin reaction-positive beta-lactamase harboring Campylobacter jejuni isolate P1618 by NCCLS agar doubling dilution method
Type: functional
In short: as §1

Compound | MIC
C[C@@H](O)[C@H]1C(=O)N2C(C(=O)O)=C(S[C@@H]3CN[C@H](C(=O)N(C)C)C3)[C@H](C)[C@H]12 [MEROPENEM] | 0.008 µg/mL (≈ 0.0209 µM)

Tested on: Campylobacter jejuni
Assay: Antibacterial activity against bla gene-positive and nitrocefin reaction-positive beta-lactamase harboring Campylobacter jejuni isolate P338 by NCCLS agar doubling dilution method
Type: functional
In short: as §3

Compound | MIC
C[C@@H](O)[C@H]1C(=O)N2C(C(=O)O)=C(S[C@@H]3CN[C@H](C(=O)N(C)C)C3)[C@H](C)[C@H]12 [MEROPENEM] | 0.12 µg/mL (≈ 0.313 µM)

Tested on: Campylobacter jejuni
Assay: Antibacterial activity against Campylobacter jejuni isolate P270 harboring blaOXA-61::cat gene by NCCLS agar doubling dilution method
Type: functional

Compound | MIC
C[C@@H](O)[C@H]1C(=O)N2C(C(=O)O)=C(S[C@@H]3CN[C@H](C(=O)N(C)C)C3)[C@H](C)[C@H]12 [MEROPENEM] | 0.008 µg/mL (≈ 0.0209 µM)

Tested on: Campylobacter jejuni
Assay: Antibacterial activity against bla gene-positive and nitrocefin reaction-positive beta-lactamase harboring Campylobacter jejuni isolate P316 by NCCLS agar doubling dilution method
Type: functional
In short: as §3

Compound | MIC
C[C@@H](O)[C@H]1C(=O)N2C(C(=O)O)=C(S[C@@H]3CN[C@H](C(=O)N(C)C)C3)[C@H](C)[C@H]12 [MEROPENEM] | 0.12 µg/mL (≈ 0.313 µM)

Tested on: Campylobacter coli
Assay: Antibacterial activity against bla gene-positive and nitrocefin reaction-positive beta-lactamase harboring Campylobacter coli isolate P1826 by NCCLS agar doubling dilution method
Type: functional
In short: as §1

Compound | MIC
C[C@@H](O)[C@H]1C(=O)N2C(C(=O)O)=C(S[C@@H]3CN[C@H](C(=O)N(C)C)C3)[C@H](C)[C@H]12 [MEROPENEM] | 0.06 µg/mL (≈ 0.156 µM)

Tested on: Campylobacter jejuni
Assay: Antibacterial activity against bla gene-negative and nitrocefin reaction-negative beta-lactamase harboring Campylobacter jejuni isolate P835 by NCCLS agar doubling dilution method
Type: functional
In short: as §1

Compound | MIC
C[C@@H](O)[C@H]1C(=O)N2C(C(=O)O)=C(S[C@@H]3CN[C@H](C(=O)N(C)C)C3)[C@H](C)[C@H]12 [MEROPENEM] | < 0.015 µg/mL

Tested on: Campylobacter jejuni
Assay: Antibacterial activity against bla gene-positive and nitrocefin reaction-positive beta-lactamase harboring Campylobacter jejuni isolate P790 by NCCLS agar doubling dilution method
Type: functional
In short: as §3

Compound | MIC
C[C@@H](O)[C@H]1C(=O)N2C(C(=O)O)=C(S[C@@H]3CN[C@H](C(=O)N(C)C)C3)[C@H](C)[C@H]12 [MEROPENEM] | 0.12 µg/mL (≈ 0.313 µM)

Tested on: Campylobacter coli
Assay: Antibacterial activity against Campylobacter coli by NCCLS agar doubling dilution method
Type: functional
In short: (§4)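 MICs by agar doubling dilution following the NCCLS (CLSI) Campylobacter Working Group procedure, applied to ampicillin- and amoxicillin-resistant isolates from UK chicken flocks (2000–2006). C. jejuni NCTC 11168 and C. coli NCTC 11366 served as control strains. Resistance was called at an ampicillin cutoff of 8 μg/ml. Other agents were judged against Enterobacteriaceae guidelines (BSAC, CLSI).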

Compound | MIC50 | MIC90
C[C@@H](O)[C@H]1C(=O)N2C(C(=O)O)=C(S[C@@H]3CN[C@H](C(=O)N(C)C)C3)[C@H](C)[C@H]12 [MEROPENEM] | 0.12 µg/mL (≈ 0.313 µM) | 0.12 µg/mL (≈ 0.313 µM)

Tested on: Campylobacter jejuni
Assay: Antibacterial activity against bla gene-positive and nitrocefin reaction-positive beta-lactamase harboring Campylobacter jejuni isolate P1093 by NCCLS agar doubling dilution method
Type: functional
In short: as §1

Compound | MIC
C[C@@H](O)[C@H]1C(=O)N2C(C(=O)O)=C(S[C@@H]3CN[C@H](C(=O)N(C)C)C3)[C@H](C)[C@H]12 [MEROPENEM] | 0.5 µg/mL (≈ 1.3 µM)

Tested on: Campylobacter jejuni
Assay: Antibacterial activity against bla gene-positive and nitrocefin reaction-negative beta-lactamase harboring Campylobacter jejuni NCTC 11168 by NCCLS agar doubling dilution method
Type: functional
In short: as §1

Compound | MIC
C[C@@H](O)[C@H]1C(=O)N2C(C(=O)O)=C(S[C@@H]3CN[C@H](C(=O)N(C)C)C3)[C@H](C)[C@H]12 [MEROPENEM] | 0.08 µg/mL (≈ 0.209 µM)

Tested on: Campylobacter jejuni
Assay: Antibacterial activity against bla gene-positive and nitrocefin reaction-positive beta-lactamase harboring Campylobacter jejuni isolate P1650 by NCCLS agar doubling dilution method
Type: functional
In short: as §1

Compound | MIC
C[C@@H](O)[C@H]1C(=O)N2C(C(=O)O)=C(S[C@@H]3CN[C@H](C(=O)N(C)C)C3)[C@H](C)[C@H]12 [MEROPENEM] | 0.008 µg/mL (≈ 0.0209 µM)

Tested on: Campylobacter jejuni
Assay: Antibacterial activity against Campylobacter jejuni by NCCLS agar doubling dilution method
Type: functional
In short: as §4

Compound | MIC50 | MIC90
C[C@@H](O)[C@H]1C(=O)N2C(C(=O)O)=C(S[C@@H]3CN[C@H](C(=O)N(C)C)C3)[C@H](C)[C@H]12 [MEROPENEM] | 0.015 µg/mL (≈ 0.0391 µM) | 0.12 µg/mL (≈ 0.313 µM)

Tested on: Campylobacter jejuni
Assay: Antibacterial activity against bla gene-positive and nitrocefin reaction-positive beta-lactamase harboring Campylobacter jejuni isolate P286 by NCCLS agar doubling dilution method
Type: functional
In short: as §3

Compound | MIC
C[C@@H](O)[C@H]1C(=O)N2C(C(=O)O)=C(S[C@@H]3CN[C@H](C(=O)N(C)C)C3)[C@H](C)[C@H]12 [MEROPENEM] | 0.25 µg/mL (≈ 0.652 µM)

Tested on: Campylobacter jejuni
Assay: Antibacterial activity against bla gene-positive and nitrocefin reaction-positive beta-lactamase harboring Campylobacter jejuni isolate P305 by NCCLS agar doubling dilution method
Type: functional
In short: as §3

Compound | MIC
C[C@@H](O)[C@H]1C(=O)N2C(C(=O)O)=C(S[C@@H]3CN[C@H](C(=O)N(C)C)C3)[C@H](C)[C@H]12 [MEROPENEM] | 0.06 µg/mL (≈ 0.156 µM)

Tested on: Campylobacter jejuni
Assay: Antibacterial activity against bla gene-positive and nitrocefin reaction-positive beta-lactamase harboring Campylobacter jejuni isolate P285 by NCCLS agar doubling dilution method
Type: functional
In short: as §3

Compound | MIC
C[C@@H](O)[C@H]1C(=O)N2C(C(=O)O)=C(S[C@@H]3CN[C@H](C(=O)N(C)C)C3)[C@H](C)[C@H]12 [MEROPENEM] | 0.015 µg/mL (≈ 0.0391 µM)

Tested on: Campylobacter jejuni
Assay: Antibacterial activity against bla gene-negative and nitrocefin reaction-negative beta-lactamase harboring Campylobacter jejuni isolate P1962 by NCCLS agar doubling dilution method
Type: functional
In short: as §1

Compound | MIC
C[C@@H](O)[C@H]1C(=O)N2C(C(=O)O)=C(S[C@@H]3CN[C@H](C(=O)N(C)C)C3)[C@H](C)[C@H]12 [MEROPENEM] | 0.015 µg/mL (≈ 0.0391 µM)

Tested on: Campylobacter jejuni
Assay: Antibacterial activity against Campylobacter jejuni isolate P338 harboring blaOXA-61::cat gene by NCCLS agar doubling dilution method
Type: functional
In short: as §2

Compound | MIC
C[C@@H](O)[C@H]1C(=O)N2C(C(=O)O)=C(S[C@@H]3CN[C@H](C(=O)N(C)C)C3)[C@H](C)[C@H]12 [MEROPENEM] | 0.015 µg/mL (≈ 0.0391 µM)

Tested on: Campylobacter jejuni
Assay: Antibacterial activity against bla gene-positive and nitrocefin reaction-positive beta-lactamase harboring Campylobacter jejuni isolate P1730 by NCCLS agar doubling dilution method
Type: functional
In short: as §3

Compound | MIC
C[C@@H](O)[C@H]1C(=O)N2C(C(=O)O)=C(S[C@@H]3CN[C@H](C(=O)N(C)C)C3)[C@H](C)[C@H]12 [MEROPENEM] | 0.015 µg/mL (≈ 0.0391 µM)

Tested on: Campylobacter jejuni
Assay: Antibacterial activity against bla gene-negative and nitrocefin reaction-positive beta-lactamase harboring Campylobacter jejuni isolate P843 by NCCLS agar doubling dilution method
Type: functional
In short: as §1

Compound | MIC
C[C@@H](O)[C@H]1C(=O)N2C(C(=O)O)=C(S[C@@H]3CN[C@H](C(=O)N(C)C)C3)[C@H](C)[C@H]12 [MEROPENEM] | 0.03 µg/mL (≈ 0.0782 µM)

Tested on: Campylobacter jejuni
Assay: Antibacterial activity against bla gene-positive and nitrocefin reaction-negative beta-lactamase harboring Campylobacter jejuni isolate P1699 by NCCLS agar doubling dilution method
Type: functional
In short: as §1

Compound | MIC
C[C@@H](O)[C@H]1C(=O)N2C(C(=O)O)=C(S[C@@H]3CN[C@H](C(=O)N(C)C)C3)[C@H](C)[C@H]12 [MEROPENEM] | 0.015 µg/mL (≈ 0.0391 µM)
